Test: Toxicity liver stage against HepG2, at 10uM
Assay type: cell-based
Set-up: test concentration 10 uM, cell line HepG2-A16-CD81EGFP
Conditions: human, HepG2-A16-CD81EGFP cells; read-out: INHIBITION
Outline: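 Uninfected HepG2-A16-CD81EGFP cells, 3 × 10^3 per well, 1536-well, plated on prespotted compound at 10 μM final, parasite-free screening media added to match infected plates; puromycin 10 μM positive, DMSO 0.5% negative; run in parallel with 48 h PbLuc assay at 37 °C, 5% CO2; viability by CellTiter-Glo luminescence, normalized to controls.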

Compound	cytotoxicity at 10 µM [%]
Oc1cccc(CNC2CCN(CCc3ccncc3)CC2)c1	-1.56
CCn1c(NCc2ccccn2)nc2c(C)nn(C)c2c1=O	9.51
CCn1cc2c(n1)CN(Cc1cnn(C)c1)CC2COCC1CC1 (centres undefined)	-80.4
Cc1ccc(C)c(S(=O)(=O)CCNC2CCc3ncnn3C2)c1 (centres undefined)	-30.6
Cc1cccn2c(NC(C)(C)C)c(C3CCN(C(=O)C4CC4)CC3)nc12	3.53
COc1ccc2[nH]c(CNc3cc(C4CCNCC4)nc(C)n3)cc2c1	-13.4
CCc1csc(C2CCCN(C(=O)c3ncccn3)C2)n1 (centres undefined)	-1.92
Cn1c(NCC(O)c2ccc(F)cc2F)c(C#N)c(=O)n(C)c1=O (centres undefined)	-10.9
Cc1nc(N(C)C)nc(C)c1NC(=O)c1ccccc1C(F)(F)F	-1.94
CCn1cc(S(=O)(=O)NCc2ccnc(-n3ccnc3)c2)cn1	-1.78
CCC1CCCN(Cc2nc3ccccc3c(=O)[nH]2)C1 (centres undefined)	-46
Cc1ccc(CN2CC[C@H]3CO[C@H](CN(C)Cc4ccco4)[C@H]3C2)s1	4.74
CN(Cc1nc2ccccc2o1)CC1CCCN1c1cccnn1 (centres undefined)	-9.45
Cc1cn2c(n1)C(CNCC1=Cc3cc(Cl)ccc3OC1)CCC2 (centres undefined)	33.3
CCc1ccc2nc(NCC(O)CO)cc(C)c2c1 (centres undefined)	-15.4
C/C=C(\C)CN1C[C@H](NC(=O)CCOC)[C@@H](c2ccc(C)o2)C1	7.06
Cc1noc(C)c1C(=O)N1CCCC1c1c(C)nn(C)c1Cl (centres undefined)	-12.6
CN1C(=O)C2(CCN(c3nccc4occc34)CC2)c2ccccc21	1.16
CCc1noc(-c2cccc(NC(=O)C(C)(C)C)c2)n1	-4.15
Cc1nnsc1CN1C[C@@H]2CC[C@H]1CN(Cc1ccccc1)C2	0.929
CC(C)(C)OC(=O)NCC1CCN(C(=O)c2ccccc2O)CC1	8.53
COC(=O)c1cccn1C1CCN(C(=O)c2cn[nH]c2C)CC1	-7.64

Compound	cytotoxicity at 10 µM [%]
COc1cc(CNC(C)c2nnc3n2CCC3)cc(OC)c1 (centres undefined)	-41.7
CCCNC(=O)C[S+]([O-])Cc1csc(C2CCCCC2)n1 (centres undefined)	-48.2
CC(C)(C)CN1CCCC12CCN(S(=O)(=O)c1ccccc1)C2 (centres undefined)	-67.5
c1coc(CN2C[C@@H]3OCCN(CC4CCCO4)[C@@H]3C2)c1 (some centres undefined)	-83.1
CCOC(=O)c1cnn(-c2cc(Oc3ccccc3)ncn2)c1N	2.93
Fc1ccc(CN2CCc3ncnc(C4CCOC4)c3CC2)cc1 (centres undefined)	12.3
NC(=O)c1ccc2c(c1)nc1n2CCN(Cc2cccnc2)C1	10.3
COc1cc2cc3c(nc2cc1OC)OCCN(Cc1cccs1)C3	11.4
O=C(NCC1CCCO1)N1CCN(Cc2ccc3c(c2)CCO3)CC1 (centres undefined)	-5.91
CC(C)CC(NC(=O)c1cccc(F)c1F)C(=O)Nc1cc[nH]n1 (centres undefined)	-7.82
CCc1nnc2n1CCN(Cc1csc(-c3ncccn3)n1)C2	-2.33
CCc1nccn1C1CCCN(C(=O)c2cnn(C)c2C2CC2)C1 (centres undefined)	-12.8
Cn1nc(C(=O)N2CCOCC2)c2c1CN(CC1CCC1)C2	-103
COCCS(=O)(=O)c1ncc(CN(C)C)n1Cc1ccccc1	3.19
Cc1nc(-c2nc(C(=O)N(C)C)c3ccccn23)cn1C(C)C	-121
CN(Cc1ccccn1)C1COC2(CCN(Cc3cccnc3)CC2)C1 (centres undefined)	-1.42
O=C(N1CCCC(n2cncn2)C1)C1(c2ccccc2F)CCCC1 (centres undefined)	-4.24
OC(c1cnn(-c2ccccc2)c1)C(F)(F)F (centres undefined)	-3.75
Cc1ccc(S(=O)(=O)N2CC(C)Oc3ncccc32)c(C)c1 (centres undefined)	5.35
c1cnn(CCCO[C@@H]2CC[C@H]3[C@H]2OCCN3CC2CC2)c1	5.93
Cc1noc(C)c1-c1ccc(C2CCCN2C(=O)Cn2ccnc2)nc1 (centres undefined)	-10.2
O=C(NCc1ccco1)[C@H]1C[C@H]2OCC[C@H]2N(S(=O)(=O)C2CC2)C1	-1.48

Compound	cytotoxicity at 10 µM [%]
CC(=O)N1C[C@H]2CCCC(N3CCN(c4ncccn4)CC3)[C@H]2C1 (some centres undefined)	9.46
CSCc1noc(CN2CC3(CCCC3)CC2=O)n1	4.29
CN(C)C(=O)COCc1cncc2c1CCN(Cc1ccccc1)C2	-4.24
CCOc1ncccc1CNC(=O)Nc1ccc(N(C)C)nc1	-11.8
CC(C)CCNC(=O)C1CCCN1C(=O)Nc1cccc(F)c1 (centres undefined)	-1.04
O=C(CCc1ccc(Cl)cc1)NC1CCN(c2cccc(F)c2)CC1	-5.99
Cc1nc2cc(=O)[nH]n2c(C)c1CC(=O)NCc1ccc(C#N)cc1	-3.34
CN(C)CCN(Cc1ccc(C(F)(F)F)cc1)C(=O)c1cc[nH]n1	3.95
CCCS(=O)(=O)N1CCC2(CCCN(c3ncc(F)cn3)C2)C1 (centres undefined)	13.4
Cc1cc(CN2CCN(C(=O)NCc3cccs3)CC2)no1	-11.6
CC(C)CNC(=O)N1CCOC2(CCNCC2)C1	9.28
Cn1cnnc1C1CCN(C(=O)CCCOCc2ccccc2)CC1	-7.06
CCn1cc(CN2CCCN(C(=O)c3ccc(C)nc3)CC2)cn1	-10.4
OCCN(Cc1ccncc1)CC1(c2ccc(Cl)cc2)CC1	9.39
c1ccc(COC[C@]23COC[C@H]2CN(c2ncccn2)C3)nc1	2.14
NC(=O)C1CCN(C(=O)CCn2ccc3cc(Br)ccc32)CC1	-6.44
COCCOc1ccc(NC(=O)N(CCO)C2CC2)cn1	-2.77
Cc1ncsc1CNC(=O)N(CCCO)C1CCc2ccccc21 (centres undefined)	-9.99
Cc1nc(C(=O)N2CCCC(n3cncn3)C2)cs1 (centres undefined)	5.7
COCCNS(=O)(=O)c1ccc(CNc2ncccc2C#N)cc1	6.47
CCS(=O)(=O)N1CC(c2nc(-c3ccncc3)no2)C1	-5.86
CCCn1ncc(CN2CCCC(C(=O)c3ccc(SC)cc3)C2)c1C (centres undefined)	-3.25

Compound	cytotoxicity at 10 µM [%]
CC(O)c1cn(Cc2ccc(Cl)cc2Cl)nn1 (centres undefined)	15.5
O=C(CO)N1CCN(C(=O)c2coc3ccccc23)CC1	3.16
CN(C(=O)NCC1(CN2CCOCC2)CCCCC1)C1CC1	-1.91
Cn1cc(N2CCC3(CCCN(Cc4ccoc4)C3)C2=O)cn1 (centres undefined)	-77
CCCN(C)S(=O)(=O)NC(=O)c1ccc(CC)o1	20.5
CN(C)C[C@@H]1CN(C(=O)c2cc(S(N)(=O)=O)ccc2F)C[C@@H]1CO	4.83
CCC(=O)N1CCC2(C=C(C(=O)N(C)C)c3ccccc32)CC1	-87.3
Cc1nc(C)n(CC2CCCCN2CCOc2ccc(C#N)cc2)n1 (centres undefined)	-6.79
O=C(c1ccc2c(c1)CCC2)N1CCC(c2n[nH]c(C3CC3)n2)CC1	-8.06
O=C1NCCCC12CCN(S(=O)(=O)N1CCOCC1)C2 (centres undefined)	-1.16
Cc1nnc(NC(=O)NCc2ccoc2)s1	-1.36
CCN1CC2(CCC1=O)CCN(Cc1nncn1C(C)C)CC2	8.39
CN1C[C@H](O)[C@]2(CCN(C(=O)NCc3ccccc3)C2)S1(=O)=O	4.53
Cc1cc(C(=O)NCc2ccc(N3CCCC(C(N)=O)C3)cc2)no1 (centres undefined)	-3.37
Cc1cc(S(=O)(=O)Nc2onc(C)c2C)c(C)s1	-4.96
CCOCC(=O)N1CC[C@H]2[C@@H]1CCC(=O)N2Cc1csc(C)n1	-85.2
O=C([C@@H]1CCO[C@@H]2CCN(Cc3cccnc3)C[C@H]21)N1CCCCO1	-1.17
O=C(N[C@H]1CN(C2CCOCC2)C[C@@H]1C1CC1)c1cc(O)no1	8.4
CCN(C)c1ncnc2c1CCN(Cc1csc(C)n1)CC2	-1.13
Cc1cc(C)n(CC2CN(CCOc3cccc(C#N)c3)CCO2)n1 (centres undefined)	-10.9
FC(F)(F)CN1CCC(CCNc2ncccn2)CC1	-3.94
O=S(=O)(c1ccccc1)N1CCN(Cc2ccc(F)cc2Br)CC1	-2.57

Compound	cytotoxicity at 10 µM [%]
Cc1ccc(-c2ncc(CNc3cnccc3CO)s2)cc1	-7.65
Cc1cs/c(=N\C(=O)Cn2nc(N3CCSCC3)ccc2=O)[nH]1	2.33
Cc1nc(CNC(=O)NCC2(C)CCCc3ccccc32)no1 (centres undefined)	-3.05
Nc1nc(N)c2c(n1)OC1(CCN(Cc3nccs3)C1)C2 (centres undefined)	0.861
CN(CC1CC1)S(=O)(=O)c1ccc(C(F)(F)F)cc1C#N	2.95
O=C(c1ccc(O)cn1)N1CCOC(c2ccc(Cl)c(Cl)c2)C1 (centres undefined)	-4.57
NC(=O)NC(CC(=O)N1CCc2sccc2C1)c1ccccc1F (centres undefined)	3.5
O=C(c1ccccc1-n1cccn1)N1CCCN(c2cccnn2)CC1	7.03
COc1cc(NC(=O)c2ccc(Cl)cc2F)c(C(=O)N(C)C)cc1OC	-18.9
CCN(CC(=O)NC(C)C)C(=O)C(C)(C)c1ccc2c(c1)OCCO2	-2.79
Cc1nnc2n1CCN(C(=O)CN1C(=O)CCCc3ccccc31)C2	-11.4
Cc1ccc(CN2CC[C@H]3CO[C@H](CN4CCCC4)[C@H]3C2)o1	-115
Cc1ccc([C@@H]2CN(S(=O)(=O)N(C)C)C[C@H]2N(C)C)cc1	2.47
O=C(c1cccnc1)N1CCSCC1	-15.1
CCC(C(=O)Nc1ccc2cn(CC)nc2c1)N1CCCC1=O (centres undefined)	-46.7
O=C(c1ccc[nH]1)N1CCC2(CC1)C(=O)Nc1ccccc12	2.09
Cn1cnnc1C1CCCN(C(=O)Cc2ccc3c(c2)OCCO3)C1 (centres undefined)	0.626
CC(=O)N(Cc1noc(C2CC2)n1)C1CCN(Cc2nccn2C)C1 (centres undefined)	-5.65
CN([C@@H]1CCC[C@@H](n2ccnc2)[C@@H]1O)S(=O)(=O)c1cn(C)cn1	0.57
Cc1cccc(C(C(=O)NC(C)(C)CN2CCOCC2)N(C)C)c1 (centres undefined)	-2.21
CC1CN(C(=O)NCCn2ccnc2)CCO1 (centres undefined)	-49.5
